Laboratory results from ChEMBL document CHEMBL4513216, “Probing the Open Global Health Chemical Diversity Library for Multistage-Active Starting Points for Next-Generation Antimalarials” (ACS Infect Dis, 2020).

Test: Toxicity liver stage against HepG2, at 10uM
Format: cell-based
Set-up: test concentration 10 uM, cell line HepG2-A16-CD81EGFP
Conditions: human, HepG2-A16-CD81EGFP cells; read-out: INHIBITION
Method in brief: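 Uninfected HepG2-A16-CD81EGFP cells, 3 × 10^3 per well, 1536-well, plated on prespotted compound at 10 μM final, parasite-free screening media added to match infected plates; puromycin 10 μM positive, DMSO 0.5% negative; run in parallel with 48 h PbLuc assay at 37 °C, 5% CO2; viability by CellTiter-Glo luminescence, normalized to controls.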

Row | SMILES | cytotoxicity at 10 µM [%]
1 | CC(NC(=O)CCc1cccs1)c1nnc2n1CCC2 (centres undefined) | -4.22
2 | Cc1cc(N2CCC(N(C)C(=O)c3sccc3C)CC2)nc(C)n1 | 25.9
3 | O=c1c(S(=O)(=O)N2CCCCC2)cccn1Cc1ccccc1Cl | 10.6
4 | Cc1cc(C)nc(C2CCN(C(=O)CO)CC2)n1 | 2.53
5 | Cc1cc(C(=O)N2CCc3nnc(N(C)C)cc3C2)c(C)n1C1CC1 | 1.56
6 | CNc1nc2cn(C3CCCC3)c(=O)c-2c[nH]1 | 7.17
7 | N#Cc1cccc(N2CCOCC3(CCCN(C(=O)NC4CC4)C3)C2)c1 (centres undefined) | 14.1
8 | COCCS(=O)(=O)NC(=O)c1nnn(-c2ccc(F)cc2)c1C1CC1 | 0.188
9 | CN(C)C(=O)CC1CC2(CCN(c3ncccn3)CC2)c2ccccc21 (centres undefined) | -16.7
10 | O=C(Cc1ccsc1)N1CCc2ncc(Cn3cccn3)n2CC1 | -81.5
11 | Cc1ccc(NC2COC3(CCN(Cc4ccn(C)n4)CC3)C2)nn1 (centres undefined) | -1.68
12 | Cc1cnn(CC2CN(Cc3noc(C4CC4)n3)CCO2)c1 (centres undefined) | -11.4
13 | CC(C)(O)c1cn(C2CCN(C(=O)CCC(F)(F)F)CC2)nn1 | 1.93
14 | O=c1[nH]c2cn(-c3ccccc3)c(=O)n2[nH]1 | -11.5
15 | O=C(NCCCNc1ccc(C(F)(F)F)cn1)c1ccc(F)cc1F | 3.61
16 | O=C(Nc1nnc[nH]1)C(c1cccc(F)c1)N1CCOCC1 (centres undefined) | -9.07
17 | Cc1ccc(C)c(CN2CCOC(c3noc(C)n3)C2)c1 (centres undefined) | 5.12
18 | CCNC(=O)C1CCCN(C(=O)Nc2cc(C#N)ccc2OCC)C1 (centres undefined) | -1.71
19 | O=C(NCC(F)(F)F)C1CCCN(Cc2ccno2)C1 (centres undefined) | -4.13
20 | Cc1nc(CN2CCN(C(=O)c3cc(C4CC4)on3)CC2)cs1 | 2.21
21 | CN(C)c1ncnc2c1CCN(c1cc(C(F)(F)F)ncn1)CC2 | 9.55
22 | COc1cc(F)cc(NC(=O)NCc2cccc(N(C)C)n2)c1 | 25

Row | SMILES | cytotoxicity at 10 µM [%]
23 | CCC(C)NS(=O)(=O)Cc1cccc(NC(=O)c2ccc[nH]2)c1 (centres undefined) | 15.5
24 | CCC(c1ccc(F)cc1F)N1CCN(CCO)CC1 (centres undefined) | -4.34
25 | CC1CCCCN1Cc1nc(Cc2ccccc2)no1 (centres undefined) | 4.61
26 | Cc1nn(C(=O)c2cccnc2)c(C)c1C | -8.62
27 | CC(C)c1noc(CN2CCC(C3CCCCCN3S(C)(=O)=O)CC2)n1 (centres undefined) | -2.71
28 | COCCN1CCC(CNC(=O)C2(S(C)(=O)=O)CCCC2)CC1 | -9.61
29 | CC(=O)N(C)CC(=O)NCC1(c2cccc(C)c2)CCCC1 | -2.37
30 | Cc1nc(CN2CCN(CC3CCOC3)Cc3cccnc32)cs1 (centres undefined) | 11
31 | Cc1nnc(C(NS(=O)(=O)c2cc(C)c(F)cc2F)C(C)C)[nH]1 (centres undefined) | -6.04
32 | CCS(=O)(=O)N1CCc2onc(COc3ccccn3)c2C1 | -4.72
33 | Cc1cccc(C(=O)NC(C)CN2CCCC2=O)n1 (centres undefined) | -9.51
34 | O=C(NC[C@]12COC[C@H]1CN(C1CCOCC1)C2)c1ccco1 | -3.99
35 | Cc1noc(CNc2ccccc2N2CCCCC2)n1 | -25.4
36 | Cc1noc([C@H]2C[C@H]3OCC[C@H]3N(Cc3ccncc3)C2)n1 | -74.7
37 | COc1cc(C)nc(N2CCN(C(=O)c3ccc(Cl)o3)CC2)n1 | -3.22
38 | Cc1ccc(-c2csc3c(=O)[nH]c(N4CCCC(C(N)=O)C4)nc23)cc1 (centres undefined) | -3.09
39 | CC(C)n1ncc2c1NC(=O)CC21C(=O)Nc2c(Cl)ccc(Cl)c21 (centres undefined) | 1.19
40 | CCN(CC)C1COc2c(cc(Br)c(C)c2C)C1=O (centres undefined) | 0.331
41 | Cc1cccc(CN(C(=O)NCc2ccccn2)C2CC2)c1 | -6.73
42 | O=C(c1ccncc1)N1CCC2(CC1)C(=O)Nc1ccccc12 | -146
43 | O=C(Cc1cccnc1)N1CCCC2(CCN(C3CCOCC3)C2)C1 (centres undefined) | -1.45
44 | O=C(CCOCC(F)(F)F)NS(=O)(=O)c1cccnc1 | 0.946

Row | SMILES | cytotoxicity at 10 µM [%]
45 | CCc1cn[nH]c1C1CCCN(C(=O)c2cnc(NC(C)C)nc2)C1 (centres undefined) | -13.2
46 | O=C(CC1CCCO1)Nc1ccc2c(ccn2CCN2CCOCC2)c1 (centres undefined) | 2.55
47 | COCC(=O)N1CCC([C@@H]2C[C@H](C(F)(F)F)n3nc(C)cc3N2)CC1 | -33.6
48 | COCCCNC(=O)c1cc(-c2ccc(OC)cc2)nn1C | 1.54
49 | CN(C)c1ncc2c(c1C(=O)O)CCN(Cc1ccco1)C2 | 3.57
50 | CC(C)c1nc(C2CCCN2CCS(C)(=O)=O)no1 (centres undefined) | 6.51
51 | Cc1ccc(C(=O)N2C[C@@H]3CCN(c4cccnc4)C[C@@H]3C2)cn1 | -75.9
52 | Cc1oncc1C(=O)N1CCC2(C1)CN(c1cccnc1)C(=O)CN2C (centres undefined) | -5.26
53 | CCCOc1ccc(C(=O)Oc2cc(=O)n3cccc(C)c3n2)cc1 | 5.17
54 | CN1CCN(C)C(c2nnc3ccc(C(=O)N4CCOCC4)cn23)C1 (centres undefined) | -130
55 | Cc1noc(C2CCCN(C(=O)c3ccc(N(C)C)nc3)C2)n1 (centres undefined) | -4.69
56 | Cn1nccc1-c1nc2c(cc1C(=O)O)CCN(CC1CC1)CC2 | -119
57 | Cc1ccc(-c2cc(CNC(=O)N3CCC(CO)CC3)on2)cc1 | -7.69
58 | c1cc(CN2CCC3(CC2)COC(COCC2CC2)C3)cs1 (centres undefined) | -0.272
59 | O=C1[C@@H]2CCN(Cc3ccoc3)C[C@@H]2OCCN1Cc1cccc(F)c1 | -98.2
60 | CC(C)CN1CC[C@H]2OCC[C@@H](C(=O)N3CCCO3)[C@@H]2C1 | 3.45
61 | CC(=O)N1CCc2nc(-c3ccc(F)cc3)nc(NC(C)C)c2CC1 | -114
62 | C[C@@H]1CN(c2cccnn2)CC[C@@]1(O)C1CCOCC1 | 2.72
63 | COC(=O)c1cccn1C1CCN(C(=O)c2cc(C)ccc2O)CC1 | -3.22
64 | COC(=O)CSCc1noc(-c2ccc(C)cc2)n1 | 4.13
65 | CCc1cnc(N2C[C@@H]3C[C@H](C(=O)NC4CCC4)[C@H](C2)O3)nc1 | 5.74
66 | COC(=O)c1cc(C(=O)N2CCCC(C)C2)n(-c2ccccc2)n1 (centres undefined) | -11.9

Row | SMILES | cytotoxicity at 10 µM [%]
67 | COc1cc(CNCCn2cccn2)c2c(c1)CC(C)O2 (centres undefined) | 13.7
68 | CN1CCN(S(=O)(=O)c2ccc3c(c2)CN(C(=O)C(C)(C)C)CC3)CC1 | -8.91
69 | CCCC(=O)N1CCC2(CC1)CN(Cc1cccc(C)n1)C(=O)CO2 | -5.05
70 | Cc1noc(C)c1CN1CCOCC12CCN(c1nccs1)CC2 | -104
71 | CC(=O)Nc1ccc2c(c1)nc1n2[C@@H](CNCc2ccccc2)COC1 | -10.2
72 | Cc1c(Cc2ccccc2)c(O)nc2nc(N3CCOCC3)nn12 | 9.76
73 | O=C(NCCC(=O)N1CCCc2ccccc21)c1ccc(F)cc1F | -10.1
74 | CC(NCCCC#N)c1ccc(-c2cccnc2)cc1 (centres undefined) | 11.3
75 | CC(C)(C)C(O)CN1CCN(C(=O)c2ccc3c(c2)COC3)CC1 (centres undefined) | -2.42
76 | Cc1ccc(OC[C@@H]2CNC[C@H](C(=O)NCC3CCCO3)C2)cn1 (some centres undefined) | -8.14
77 | Cc1nc(CN2C(=O)COC3(CCN(Cc4ccsc4)CC3)C2C)cs1 (centres undefined) | -123
78 | CCC(=O)NCc1ccc(N2CCCCC2)cc1 | -6.89
79 | O=C(NC[C@H]1OC[C@@H](NC2CCOCC2)[C@@H]1O)Nc1ccccc1 | -5.75
80 | CCC1=N[C@@]2(CC[C@@H]3CN(CC4CC4)C[C@@H]32)C(=O)N1 | 4.86
81 | CC(NCc1ccc(C(N)=O)cc1)c1ccc(Cl)c(Cl)c1 (centres undefined) | 8.8
82 | CC(C)(CO)CNC(=O)c1ccnn1-c1ccc2ccccn12 | 15.8
83 | CC(C)[C@@H]1CN(Cc2cnc(C3CCCCC3)nc2)C[C@H]1C(=O)O | -6.46
84 | Cc1noc(C)c1CN1CC[C@H]2OCC[C@@]2(C(=O)N2CCCC2)C1 | -70.7
85 | O=C(O)c1cc2n(n1)CCCN(C(=O)CCc1c[nH]c3ccccc13)C2 | 3.77
86 | COCC(=O)N1CC[C@H]2OCC[C@@]2(c2nc(C)no2)C1 | -0.461
87 | CCc1noc(CNc2cc3c(cc2Cl)OCCO3)n1 | -0.18
88 | COc1cccc(-c2nc(C)c(C(=O)N[C@H](CO)CCSC)s2)c1 | 4.63

Row | SMILES | cytotoxicity at 10 µM [%]
89 | Cc1nc2cc(C(=O)N(CCC#N)CC3CCCO3)ccc2[nH]1 (centres undefined) | -0.58
90 | CN(C)c1ccc(NC(=O)N2CCCCC2c2ncc[nH]2)cn1 (centres undefined) | -1.78
91 | c1ccc(CO[C@@H]2CC[C@H]3[C@H]2OCCN3Cc2ccsc2)nc1 | -4.69
92 | COCC(=O)N1C[C@H]2CCCC(OCc3cccnc3)[C@H]2C1 (some centres undefined) | -5.67
93 | CN(C(=O)Nc1cccc(C#N)c1)C1CCN(c2ccccn2)CC1 | 1.66
94 | O=C(CCNS(=O)(=O)c1ccccc1)N1CCOC(c2ccccc2)C1 (centres undefined) | 6.6
95 | CCN1CCN(Cc2nc(C)no2)CC1 | 0.978
96 | Cc1nn(CCO)c(C)c1CNC1CCCCc2ccccc21 (centres undefined) | -2.42
97 | COC1(CNC(=O)NCCOc2ccccc2)CCSC1 (centres undefined) | -0.572
98 | CS(=O)(=O)c1ccc(CNc2nccc(C(F)(F)F)n2)cc1 | -23.2
99 | Cc1cccc(C)c1NC(=O)CC(CN1CCN(C)CC1)C(=O)O (centres undefined) | -3.68
100 | COCCN1C[C@@H]2CN(S(=O)(=O)c3cccs3)C[C@@H]2C1=O | 0.258
101 | Cc1nc2ccnn2c(C)c1CCC(=O)N1CCN2CCCCC2C1 (centres undefined) | -8.82
102 | N#CC1COCCN1C(=O)c1ccc2[nH]ccc2c1 (centres undefined) | 14.4
103 | O=C1CC(c2cccnc2)C2(CCN(C(=O)N3CCOCC3)CC2)N1 (centres undefined) | -79.5
104 | Cc1cc2nc(C3CCCCC3)c(-c3ccnc(NCCO)n3)cn2n1 | -0.0295
105 | O=C(CC1CC1)N1CCN(Cc2ccncc2)c2ncccc2C1 | 10
106 | CCNC(=O)NC(=O)CNC(C)(C)c1ccc2c(c1)OCO2 | -8.58
107 | O=C1COC2(CCN(Cc3ccncc3)CC2)CN1c1ccccc1 | -126
108 | CC1CN(CC(=O)NC2CCOCC2)CCN1Cc1nccn1C (centres undefined) | -6.57
109 | CCN(CC)S(=O)(=O)N(C)Cc1ccc2c(c1)OCCO2 | -7.85
